Results reported in ChEMBL document CHEMBL2417506, “Synthesis and antiprotozoal activity of original porphyrin precursors and derivatives” (Eur J Med Chem, 2013).
Activity calls are given as the source filed them. The rule behind the calls is not given here.

Legend:
[1] = Cytotoxicity against Swiss mouse peritoneal macrophages at 20 uM after 5 days by MTT assay; assay type: cell-based, Peritoneal macrophage cell
In short: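 Thioglycolate-elicited peritoneal macrophages from female Swiss mice, 5 × 10^4/well in RPMI 1640 with 10% FCS, 25 mM Hepes and 2 mM L-glutamine. Washed at 4 h to remove fibroblasts. Drug-containing medium added at 48 h, stopped at day 5. Viability read by MTT.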

[2] = tested on: Trypanosoma brucei brucei; test: Trypanocidal activity against Trypanosoma brucei brucei by drug incubation infectivity test; assay type: functional; conditions: read-out: MEC
Leishmania donovani [3] = test: Antileishmanial activity against amastigotes forms of Leishmania donovani MHOM/ET/67/HU3 infected in Swiss mouse peritoneal macrophages at 20 uM after 5 days; assay type: functional, organism-based
In short: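 Peritoneal macrophages from female Swiss mice (18–20 g) infected after 24 h with stationary-phase L. donovani promastigotes at 10 parasites per macrophage. Free promastigotes removed at 18 h, then amastigotes treated. Medium with drug renewed at 48 h, stopped at day 5. Percentage of infected macrophages scored microscopically after Giemsa staining. Run in triplicate.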

Leishmania donovani [4] = test: Antileishmanial activity against promastigote forms of Leishmania donovani MHOM/ET/67/HU3 after 3 days by MTT assay; assay type: functional, organism-based; conditions: MHOM/ET/67/HU3, 72 h
In short: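 Log-phase promastigotes at 10^6 cells/mL in supplemented M-199. Serial dilutions gave final concentrations of 100 µM to 50 nM, in triplicate. Incubated 3 days at 27 °C, dark, 5% CO2. Viability read by MTT reduction, with Triton X100/HCl lysis and absorbance at 570 nm. IC50 ± SD.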

Plasmodium falciparum = test: Antimalarial activity against Plasmodium falciparum 3D7 infected in human O positive erythrocytes assessed as reduction of parasite growth after 24 to 44 hrs by Giemsa staining; assay type: functional, organism-based
In short: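 Sorbitol-synchronized ring-stage 3D7 parasites in O+ erythrocytes (5% v/v suspension, 0.5% parasitemia) exposed to compounds from DMSO stock for 44 h at 37 °C. Growth measured by pLDH ELISA after freeze-thaw hemolysis and by Giemsa thin smears at 24 and 44 h, counting at least 5000 erythrocytes. Expressed as % reduction against medium-only control.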

Fc1c(F)c(F)c(/C(=C2\C=CC=N2)c2ccc[nH]2)c(F)c1F
CC50 at 120 h [1]: > 100 µM
minimal effective concentration [2]: 12.5 µM
Activity (Leishmania donovani [3]): inactive
IC50 (Leishmania donovani [4]): 3.61 µM

Clc1cccc(Cl)c1/C(=C1\C=CC=N1)c1ccc[nH]1
CC50 at 120 h [1]: > 100 µM
minimal effective concentration [2]: 12.5 µM
Activity (Leishmania donovani [3]): inactive
IC50 (Leishmania donovani [4]): 5.55 µM

COC(=O)[C@@H]1CCC(=O)N1c1c2nc(c(-c3cc(OC)c(OC)c(OC)c3)c3ccc(cc4nc(c(-c5cc(OC)c(OC)c(OC)c5)c5ccc1[nH]5)C=C4)[nH]3)C=C2
CC50 at 120 h [1]: > 100 µM
Activity (Leishmania donovani [3]): inactive
IC50 (Leishmania donovani [4]): ≥ 100 µM

O=Cc1c2nc(c(-c3cccc(Br)c3)c3ccc(cc4nc(c(-c5cccc(Br)c5)c5ccc1[nH]5)C=C4)[nH]3)C=C2
IC50 (Plasmodium falciparum): > 20 µM
CC50 at 120 h [1]: > 100 µM
minimal effective concentration [2]: > 100 µM
Activity (Leishmania donovani [3]): inactive
IC50 (Leishmania donovani [4]): ≥ 100 µM

Brc1ccccc1/C(=C1\C=CC=N1)c1ccc[nH]1
CC50 at 120 h [1]: > 100 µM
minimal effective concentration [2]: 50 µM
Activity (Leishmania donovani [3]): inactive
IC50 (Leishmania donovani [4]): 5.38 µM

COC(=O)[C@@H]1CCC(=O)N1c1c2nc(c(-c3cc(OC)c(OC)c(OC)c3)c3ccc([nH]3)c(N3C(=O)CC[C@H]3C(=O)OC)c3nc(c(-c4cc(OC)c(OC)c(OC)c4)c4ccc1[nH]4)C=C3)C=C2
CC50 at 120 h [1]: > 100 µM
minimal effective concentration [2]: 100 µM
Activity (Leishmania donovani [3]): inactive
IC50 (Leishmania donovani [4]): ≥ 100 µM

Brc1c2nc(c(-c3ccccc3)c3ccc([nH]3)c(Br)c3nc(c(-c4ccccc4)c4ccc1[nH]4)C=C3)C=C2
IC50 (Plasmodium falciparum): 0.2 µM
CC50 at 120 h [1]: > 100 µM
minimal effective concentration [2]: > 100 µM
Activity (Leishmania donovani [3]): inactive
IC50 (Leishmania donovani [4]): ≥ 100 µM

c1ccc(C(c2ccc[nH]2)c2ccc[nH]2)cc1
CC50 at 120 h [1]: > 100 µM
minimal effective concentration [2]: > 100 µM
Activity (Leishmania donovani [3]): inactive
IC50 (Leishmania donovani [4]): ≥ 100 µM

C1=C/C(=C(\c2ccccc2)c2ccc[nH]2)N=C1
CC50 at 120 h [1]: > 100 µM
minimal effective concentration [2]: 25 µM
Activity (Leishmania donovani [3]): inactive
IC50 (Leishmania donovani [4]): 5.23 µM

CCCCCCCCCCCCCCCCOP(=O)([O-])OCC[N+](C)(C)C [MILTEFOSINE]
CC50 at 120 h [1]: 15.8 µM
IC50 (Leishmania donovani [4]): 4.26 µM

COc1cc(C(c2ccc[nH]2)c2ccc[nH]2)cc(OC)c1OC
CC50 at 120 h [1]: > 100 µM
minimal effective concentration [2]: 100 µM
Activity (Leishmania donovani [3]): inactive
IC50 (Leishmania donovani [4]): ≥ 100 µM

Fc1c(F)c(F)c(C(c2ccc[nH]2)c2ccc[nH]2)c(F)c1F
CC50 at 120 h [1]: > 100 µM
minimal effective concentration [2]: > 100 µM
Activity (Leishmania donovani [3]): inactive
IC50 (Leishmania donovani [4]): 44.1 µM

O=C1CCCN1c1c2nc(c(-c3ccccc3)c3ccc([nH]3)c(N3CCCC3=O)c3nc(c(-c4ccccc4)c4ccc1[nH]4)C=C3)C=C2
CC50 at 120 h [1]: > 100 µM
minimal effective concentration [2]: > 100 µM
Activity (Leishmania donovani [3]): inactive
IC50 (Leishmania donovani [4]): ≥ 100 µM

Brc1ccccc1C(c1ccc[nH]1)c1ccc[nH]1
CC50 at 120 h [1]: > 100 µM
minimal effective concentration [2]: > 100 µM
Activity (Leishmania donovani [3]): inactive
IC50 (Leishmania donovani [4]): 44.7 µM

COc1cc(/C(=C2\C=CC=N2)c2ccc[nH]2)cc(OC)c1OC
CC50 at 120 h [1]: > 100 µM
minimal effective concentration [2]: 25 µM
Activity (Leishmania donovani [3]): inactive
IC50 (Leishmania donovani [4]): 4.71 µM

O=C1CCC(C(O)(c2ccccc2)c2ccccc2)N1c1c2nc(c(-c3ccccc3)c3ccc([nH]3)c(N3C(=O)CCC3C(O)(c3ccccc3)c3ccccc3)c3nc(c(-c4ccccc4)c4ccc1[nH]4)C=C3)C=C2 (stereo not given)
CC50 at 120 h [1]: > 100 µM
minimal effective concentration [2]: 50 µM
Activity (Leishmania donovani [3]): inactive
IC50 (Leishmania donovani [4]): 53 µM

N=C(N)c1ccc(OCCCCCOc2ccc(C(=N)N)cc2)cc1 [PENTAMIDINE]
CC50 at 120 h [1]: 26.3 µM
minimal effective concentration [2]: 5 µM
IC50 (Leishmania donovani [4]): 3.1 µM

O=C1CCCN1c1c2nc(c(-c3ccccc3)c3ccc([nH]3)c(Br)c3nc(c(-c4ccccc4)c4ccc1[nH]4)C=C3)C=C2
CC50 at 120 h [1]: > 100 µM
minimal effective concentration [2]: 6.25 µM
Activity (Leishmania donovani [3]): inactive
IC50 (Leishmania donovani [4]): 6.37 µM
